# Results: ChEMBL document CHEMBL1275524, “Activities of antifungal agents against yeasts and filamentous fungi: assessment according to the methodology of the European Committee on Antimicrobial Susceptibility Testing” (2008)
# Assays:
# [1] = system: Aspergillus terreus; assay: Antifungal activity against Aspergillus terreus by EUCAST method; type: functional
# [2] = system: Geotrichum candidum; assay: Antifungal activity against Geotrichum candidum; type: functional
# [3] = system: Rhizopus; assay: Antifungal activity against Rhizopus species; type: functional
# Method in brief: (§1)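 Broth microdilution following the EUCAST reference procedure for spore-forming moulds, in flat-bottom plates with RPMI 1640 plus 2% glucose. Inoculum was 2 × 10^5 to 5 × 10^5 CFU/ml. MICs were read visually at 24 and 48 h as 100% growth reduction versus a drug-free control for polyenes and azoles. MEC was used for caspofungin. Tests were run in duplicate and repeated twice.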
# [4] = system: Saccharomyces cerevisiae; assay: Antifungal activity against Saccharomyces cerevisiae; type: functional
# Method in brief: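 Broth microdilution following EUCAST for fermentative yeasts, in flat-bottom plates with RPMI 1640 plus 2% glucose. Inoculum was 0.5 × 10^5 to 2.5 × 10^5 CFU/ml. End points were read spectrophotometrically at 24 h: ≥90% growth reduction versus a drug-free control for amphotericin B, and 50% OD reduction for azoles and caspofungin. MFC was the lowest concentration giving 99% killing.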
# [5] = system: Rhizopus arrhizus; assay: Antifungal activity against Rhizopus oryzae; type: functional; method in brief: as §1
# [6] = system: Fusarium solani; assay: Antifungal activity against Fusarium solani by EUCAST method; type: functional
# [7] = system: Talaromyces marneffei; assay: Antifungal activity against Penicillium marneffei by EUCAST method; type: functional
# [8] = system: Rhizopus arrhizus; assay: Antifungal activity against Rhizopus oryzae by EUCAST method; type: functional; method in brief: as §1
# [9] = system: Trichosporon inkin; assay: Antifungal activity against Trichosporon inkin by EUCAST method; type: functional
# Method in brief: (§2)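 Nonfermentative yeasts were tested by the EUCAST microdilution recommendations with one change: plates were sealed and agitated at 350 rpm and 30°C for 48 h.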
# [10] = system: Curvularia lunata; assay: Antifungal activity against Curvularia lunata; type: functional
# [11] = system: Rhizomucor; assay: Antifungal activity against Rhizomucor species; type: functional
# [12] = system: Pichia kudriavzevii; assay: Antifungal activity against Candida krusei; type: functional
# Method in brief: (§3)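 EUCAST broth microdilution for yeasts in flat-bottom plates, RPMI 1640 with 2% glucose, inoculum 0.5 × 105 to 2.5 × 10^5 CFU/ml. […] MFC is the lowest concentration giving 99% killing.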
# [13] = system: Lomentospora prolificans; assay: Antifungal activity against Scedosporium prolificans; type: functional; method in brief: as §1
# [14] = Antifungal activity against Cryptococcus neoformans var. neoformans by EUCAST method; type: functional; conditions: Cryptococcus deneoformans
# Method in brief: (§4)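 EUCAST yeast microdilution, modified for nonfermentative yeasts: plates were sealed and agitated at 350 rpm and 30°C for 48 h.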
# [15] = system: Clavispora lusitaniae; assay: Antifungal activity against Candida lusitaniae; type: functional
# Method in brief: (§5)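 Broth microdilution in flat-bottom plates in RPMI 1640 with 2% glucose; inoculum 0.5 × 105 to 2.5 × 10^5 CFU/ml. MICs were read spectrophotometrically at 24 h. AMB endpoint: ≥90% growth reduction vs drug-free control well. Azole and CPF endpoint: 50% reduction in optical density. MFC was taken as the lowest concentration giving 99% killing.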
# [16] = Antifungal activity against Rhinocladiella aquaspersa by EUCAST method; type: functional
# Method in brief: (§6)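 Dematiaceous fungi were tested by the EUCAST spore-forming mold reference procedure: flat-bottom microdilution plates, RPMI 1640 plus 2% glucose, inoculum 2 × 105 to 5 × 10^5 CFU/ml. Endpoints were read visually at 24 and 48 h. Polyenes and azoles: 100% growth reduction vs drug-free control. CPF: minimum effective concentration. Run in duplicate and repeated twice.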
# [17] = system: Absidia; assay: Antifungal activity against Absidia species; type: functional
# [18] = system: Curvularia lunata; assay: Antifungal activity against Curvularia lunata by EUCAST method; type: functional; method in brief: as §6
# [19] = Antifungal activity against Rhizopus microsporus var. oligosporus; type: functional; method in brief: as §1
# [20] = Antifungal activity against Rhinocladiella aquaspersa; type: functional; method in brief: as §6
# [21] = system: Fusarium oxysporum; assay: Antifungal activity against Fusarium oxysporum; type: functional
# [22] = system: Penicillium sp.; assay: Antifungal activity against Penicillium species; type: functional
# [23] = system: Trichosporon asahii; assay: Antifungal activity against Trichosporon asahii by EUCAST method; type: functional; method in brief: as §2
# [24] = system: Saccharomyces cerevisiae; assay: Antifungal activity against Saccharomyces cerevisiae by EUCAST method; type: functional; method in brief: as §3
# [25] = system: Geotrichum candidum; assay: Antifungal activity against Geotrichum candidum by EUCAST method; type: functional
# [26] = system: Aspergillus flavus; assay: Antifungal activity against Aspergillus flavus; type: functional
# [27] = system: Mucor; assay: Antifungal activity against Mucor species by EUCAST method; type: functional
# [28] = system: Cryptococcus gattii; assay: Antifungal activity against Cryptococcus neoformans var. gattii; type: functional, Cryptococcus bacillisporus; method in brief: as §4
# [29] = system: Mucor hiemalis; assay: Antifungal activity against Mucor hiemalis; type: functional
# [30] = system: Nakaseomyces glabratus; assay: Antifungal activity against Candida glabrata; type: functional; method in brief: as §5
# [31] = system: Aspergillus niger; assay: Antifungal activity against Aspergillus niger; type: functional
# [32] = system: Trichosporon inkin; assay: Antifungal activity against Trichosporon inkin; type: functional; method in brief: as §2
# [33] = system: Fusarium oxysporum; assay: Antifungal activity against Fusarium oxysporum by EUCAST method; type: functional
# [34] = system: Candida tropicalis; assay: Antifungal activity against Candida tropicalis by EUCAST method; type: functional; method in brief: as §5
# [35] = system: Meyerozyma guilliermondii; assay: Antifungal activity against Candida guilliermondii; type: functional; method in brief: as §5
# [36] = system: Candida parapsilosis; assay: Antifungal activity against Candida parapsilosis by EUCAST method; type: functional; conditions: Lodderomyces parapsilosis; method in brief: as §5
# [37] = system: Meyerozyma guilliermondii; assay: Antifungal activity against Candida guilliermondii by EUCAST method; type: functional; method in brief: as §5
# [38] = system: Trichosporon asahii; assay: Antifungal activity against Trichosporon asahii; type: functional; method in brief: as §2
# [39] = system: Aspergillus fumigatus; assay: Antifungal activity against Aspergillus fumigatus; type: functional
# [40] = system: Aspergillus flavus; assay: Antifungal activity against Aspergillus flavus by EUCAST method; type: functional
# [41] = system: Aspergillus niger; assay: Antifungal activity against Aspergillus niger by EUCAST method; type: functional
# [42] = system: Sporothrix schenckii; assay: Antifungal activity against Sporothrix schenckii by EUCAST method; type: functional; method in brief: as §1
# [43] = system: Scedosporium apiospermum; assay: Antifungal activity against Scedosporium apiospermum by EUCAST method; type: functional; method in brief: as §1
# [44] = system: Curvularia australiensis; assay: Antifungal activity against Bipolaris australiensis; type: functional; method in brief: as §6
# [45] = system: Candida tropicalis; assay: Antifungal activity against Candida tropicalis; type: functional; method in brief: as §5
# [46] = system: Cunninghamella; assay: Antifungal activity against Cunninghamella species; type: functional
# [47] = system: Cunninghamella; assay: Antifungal activity against Cunninghamella species by EUCAST method; type: functional
# [48] = system: Talaromyces marneffei; assay: Antifungal activity against Penicillium marneffei; type: functional
# [49] = system: Lichtheimia corymbifera; assay: Antifungal activity against Absidia corymbifera by EUCAST method; type: functional
# [50] = system: Nakaseomyces glabratus; assay: Antifungal activity against Candida glabrata by EUCAST method; type: functional; method in brief: as §5
# [51] = system: Candida albicans; assay: Antifungal activity against Candida albicans; type: functional; method in brief: as §5
# [52] = system: Fusarium solani; assay: Antifungal activity against Fusarium solani; type: functional
# [53] = system: Candida albicans; assay: Antifungal activity against Candida albicans by EUCAST method; type: functional; method in brief: as §5
# [54] = system: Pichia kudriavzevii; assay: Antifungal activity against Candida krusei by EUCAST method; type: functional; method in brief: as §5
# [55] = system: Lichtheimia corymbifera; assay: Antifungal activity against Absidia corymbifera; type: functional
# [56] = system: Scedosporium apiospermum; assay: Antifungal activity against Scedosporium apiospermum; type: functional; method in brief: as §1
# [57] = system: Clavispora lusitaniae; assay: Antifungal activity against Candida lusitaniae by EUCAST method; type: functional; method in brief: as §5
# [58] = system: Sporothrix schenckii; assay: Antifungal activity against Sporothrix schenckii; type: functional; method in brief: as §1
# [59] = system: Aspergillus fumigatus; assay: Antifungal activity against Aspergillus fumigatus by EUCAST method; type: functional
# [60] = system: Penicillium sp.; assay: Antifungal activity against Penicillium species by EUCAST method; type: functional
# [61] = system: Curvularia australiensis; assay: Antifungal activity against Bipolaris australiensis by EUCAST method; type: functional; method in brief: as §6
# [62] = system: Candida parapsilosis; assay: Antifungal activity against Candida parapsilosis; type: functional; conditions: Lodderomyces parapsilosis; method in brief: as §5
# [63] = system: Cryptococcus gattii; assay: Antifungal activity against Cryptococcus neoformans var. gattii by EUCAST method; type: functional, Cryptococcus bacillisporus; method in brief: as §4
# [64] = Antifungal activity against Cryptococcus neoformans var. neoformans; type: functional; conditions: Cryptococcus deneoformans; method in brief: as §4
# [65] = system: Aspergillus terreus; assay: Antifungal activity against Aspergillus terreus; type: functional
# [66] = system: Mucor; assay: Antifungal activity against Mucor species; type: functional
compound,measurement,setting,value
CCC(C)n1ncn(-c2ccc(N3CCN(c4ccc(OCC5COC(Cn6cncn6)(c6ccc(Cl)cc6Cl)O5)cc4)CC3)cc2)c1=O (stereo unspecified) [ITRACONAZOLE],MIC,[1],0.58 µg/mL
same,MFC,[2],> 8 µg/mL
same,MFC,[3],> 4 µg/mL
same,MFC,[4],> 4 µg/mL
same,MFC,[5],> 8 µg/mL
same,MIC,[6],6 µg/mL
same,MIC,[7],0.25 µg/mL
same,MIC,[8],4 µg/mL
same,MIC,[9],0.21 µg/mL
same,MFC,[10],0.5 µg/mL
same,MFC,[11],> 2 µg/mL
same,MFC,[12],0.5 µg/mL
same,MFC,[13],> 8 µg/mL
same,MIC,[14],0.11 µg/mL
same,MFC,[15],0.25 µg/mL
same,MIC,[16],0.12 µg/mL
same,MFC,[17],> 2 µg/mL
same,MIC,[18],0.03 µg/mL
same,MFC,[19],> 8 µg/mL
same,MFC,[20],0.5 µg/mL
same,MFC,[21],0.25 µg/mL
same,MFC,[22],> 2 µg/mL
same,MIC,[23],0.17 µg/mL
same,MIC,[24],2 µg/mL
same,MIC,[25],1.45 µg/mL
same,MFC,[26],0.5 µg/mL
same,MIC,[27],4.36 µg/mL
same,MFC,[28],0.5 µg/mL
same,MFC,[29],> 8 µg/mL
same,MFC,[30],> 4 µg/mL
same,MFC,[31],> 4 µg/mL
same,MFC,[32],0.25 µg/mL
same,MIC,[33],4.5 µg/mL
same,MIC,[34],0.56 µg/mL
same,MFC,[35],2 µg/mL
same,MIC,[36],0.32 µg/mL
same,MIC,[37],0.87 µg/mL
same,MFC,[38],> 4 µg/mL
same,MFC,[39],2 µg/mL
same,MIC,[40],0.59 µg/mL
same,MIC,[41],0.98 µg/mL
same,MIC,[42],0.12 µg/mL
same,MIC,[43],2.66 µg/mL
same,MFC,[44],0.5 µg/mL
same,MFC,[45],> 0.25 µg/mL
same,MFC,[46],4 µg/mL
same,MIC,[47],1.75 µg/mL
same,MFC,[48],0.25 µg/mL
same,MIC,[49],2.5 µg/mL
same,MIC,[50],0.83 µg/mL
same,MFC,[51],0.06 µg/mL
same,MFC,[52],> 8 µg/mL
same,MIC,[53],0.23 µg/mL
same,MIC,[54],1.1 µg/mL
same,MFC,[55],> 2 µg/mL
same,MFC,[56],> 4 µg/mL
same,MIC,[57],0.07 µg/mL
same,MFC,[58],0.5 µg/mL
same,MIC,[59],0.46 µg/mL
same,MIC,[60],4.25 µg/mL
same,MIC,[61],0.12 µg/mL
same,MFC,[62],0.06 µg/mL
same,MIC,[63],0.22 µg/mL
same,MFC,[64],0.5 µg/mL
same,MFC,[65],0.5 µg/mL
same,MFC,[66],> 4 µg/mL
